This is an account of results in ChEMBL document CHEMBL4627359, “Design, synthesis and biological evaluation of spiropyrazolopyridone derivatives as potent dengue virus inhibitors” (Bioorg Med Chem Lett, 2020).

The term EC50 denotes the concentration needed to bring the measured effect to its halfway point. High values mean weaker potency, low ones greater potency. One may read the CC50 as the concentration giving 50% cytotoxicity.

Each structure is given as a SMILES string. Some results are limits rather than exact numbers.

One series relates to dengue virus type 2. Kind of series: Antiviral activity against DENV2 infected in human Huh7 cells. To be noted: Huh-7. It is filed as functional, organism-based. A digest of the protocol:
(§1)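 Huh7 cells stably carrying a DENV replicon (serotype 1, 2, 3 or 4) with Renilla luciferase and neomycin-resistance genes. Seeded at 10k/well, incubated overnight at 37 °C in 5% CO₂, then given 2-fold serial compound dilutions in duplicate. After 48 h, luciferase was read with EnduRen live-cell substrate. EC50 came from four-parameter logistic fits of dose-response curves.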

In another series the test system is Huh-7. Kind of series: Cytotoxicity against human HuH7 cells infected with DENV2 assessed as reduction in cell viability. Type of series: cell-based. Summed up:
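Cytotoxicity was read in Huh7 cells stably carrying the DENV-2 Renilla luciferase replicon. Cells were seeded at 10k/well, incubated overnight at 37 °C in 5% CO₂, then given 2-fold serial compound dilutions in duplicate for 48 h. After the live-cell luciferase read, CellTiter-Glo was added to the same wells to measure viability.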

The subject of a further series is dengue virus type 3. Nature of the series: Antiviral activity against DENV3 infected in human Huh7 cells. Type of series: functional, organism-based. To be noted: Huh-7. A digest of the protocol:
as §1

The next series relates to dengue virus type 4. Nature of the series: Antiviral activity against DENV4 infected in human Huh7 cells. Type of series: functional, organism-based. The following applies: Huh-7. A digest of the protocol:
as §1

For the next series, the system named is dengue virus type 1. Kind of series: Antiviral activity against DENV1 infected in human Huh7 cells. Type of series: functional, organism-based. The following applies: Huh-7. Summed up:
as §1

`O=C1CC2(C(=O)Nc3ccc(Cl)cc32)c2cn(Cc3ccc(Cl)cc3)nc2N1` (stereo not drawn) registered an EC50 with dengue virus type 2 of 4400 nM. Besides, the CC50 in the series on Huh-7 is over 10000 nM.
Turning to `O=C1CC2(C(=O)Nc3ccc(Cl)cc32)c2cnn(Cc3ccc(Cl)c(F)c3)c2N1` (stereo not drawn), the EC50 with dengue virus type 2 is 50 nM; with dengue virus type 3, 19 nM; in the series on dengue virus type 4, over 5000 nM; with dengue virus type 1 it was 1800 nM. The CC50 in the series with Huh-7 is over 10000 nM.
For `O=C1CC2(C(=O)Nc3ccc(Cl)cc32)c2cnn(Cc3ccc(Cl)cc3F)c2N1` (stereo not drawn), in that order: 140 nM, 390 nM, over 5000 nM, 2300 nM and over 10000 nM.
`COC(=O)c1ccc(Cn2ncc3c2NC(=O)CC32C(=O)Nc3ccc(Cl)cc32)cc1` (stereo not drawn) registered an EC50 with dengue virus type 2 of over 5000 nM.
Turning to `Cc1nn(Cc2ccc(Cl)cc2)c2c1C1(CC(=O)N2)C(=O)Nc2ccc(Cl)cc21` (stereo not drawn), the concentration for a half-maximal effect (EC50) in the series on dengue virus type 2 was 1800 nM; in the series on dengue virus type 3, 25 nM; in the series with dengue virus type 4, over 5000 nM; in the series on dengue virus type 1 it was 2500 nM. The half-maximal cytotoxic concentration (CC50) in the series on Huh-7 is over 10000 nM.
In the series with dengue virus type 2, `NC(=O)C1C(=O)Nc2c(cnn2Cc2ccc(Cl)cc2)C12C(=O)Nc1ccc(Cl)cc12` (stereo not drawn) yielded a 50% effective concentration (EC50) of 3200 nM. Moreover, the 50% cytotoxic concentration (CC50) in the series on Huh-7 is 50000 nM.
Turning to `N#Cc1ccc(Cn2ncc3c2NC(=O)CC32C(=O)Nc3ccc(Cl)cc32)cc1` (stereo not drawn), in the series with dengue virus type 2, the half-maximal effective concentration (EC50) is over 5000 nM.
`O=C1CC2(C(=O)Nc3ccc(Cl)cc32)c2cnn(Cc3ccc(C(=O)O)cc3)c2N1` (stereo not drawn): the concentration giving a half-maximal response (EC50) in the series on dengue virus type 2 was over 5000 nM.
Regarding `O=C1CC2(C(=O)Nc3ccc(Cl)cc32)c2cnn(Cc3ccc(Cl)cc3)c2N1` (stereo not drawn), the concentration for a half-maximal effect (EC50) in the series on dengue virus type 2 is 110 nM; in the series with dengue virus type 3, 6 nM; with dengue virus type 4, over 10000 nM; with dengue virus type 1, 2400 nM. Besides, the CC50 in the series with Huh-7 is over 10000 nM.
Turning to `CS(=O)(=O)c1ccc(Cn2ncc3c2NC(=O)CC32C(=O)Nc3ccc(Cl)cc32)cc1` (stereo not drawn), the concentration for a half-maximal effect (EC50) with dengue virus type 2 was over 5000 nM.
On to `O=C1CC2(C(=O)Nc3ccc(Cl)cc32)c2cn(Cc3ccc(Cl)c(Cl)c3)nc2N1` (stereo not drawn), for which, in the series on dengue virus type 2, the response was half-maximal at 1100 nM (EC50). In addition, in the series on Huh-7, the 50% cytotoxic concentration (CC50) was over 10000 nM.
For `CC(=O)C1C(=O)Nc2c(cnn2Cc2ccc(Cl)cc2)C12C(=O)Nc1ccc(Cl)cc12` (stereo not drawn), in that order: over 10000 nM and over 20000 nM.
For `O=C1CC2(C(=O)Nc3ccc(Cl)cc32)c2c(C3CC3)nn(Cc3ccc(Cl)cc3)c2N1` (stereo not drawn) the same measures were 1900 nM and over 10000 nM.
`N#Cc1cn(Cc2ccc(Cl)cc2)c2c1C1(CC(=O)N2)C(=O)Nc2ccc(Cl)cc21` (stereo not drawn) showed a 50% effective concentration (EC50) with dengue virus type 2 of over 5000 nM.
In the series on dengue virus type 2, `N#CC1C(=O)Nc2c(cnn2Cc2ccc(Cl)cc2)C12C(=O)Nc1ccc(Cl)cc12` (stereo not drawn) registered a half-maximal effective concentration (EC50) of 8600 nM. Moreover, the CC50 in the series on Huh-7 came out at 50000 nM.
For the molecule `O=C1CC2(C(=O)Nc3ccc(Cl)cc32)c2cnn(Cc3ccc(C(F)(F)F)cc3C(F)(F)F)c2N1` (stereo not drawn), the EC50 in the series on dengue virus type 2 is 38 nM; in the series on dengue virus type 3, 17 nM; in the series on dengue virus type 4, over 5000 nM; in the series with dengue virus type 1, 1600 nM. Moreover, the CC50 in the series on Huh-7 was over 10000 nM.
As to `O=C1CC2(C(=O)Nc3ccc(Cl)cc32)c2cnn(Cc3ccc(Cl)c(Cl)c3)c2N1` (stereo not drawn), the EC50 is 62 nM with dengue virus type 2, over 5000 nM with dengue virus type 3, over 5000 nM in the series with dengue virus type 4 and 1800 nM in the series with dengue virus type 1. Besides, the CC50 with Huh-7 was over 10000 nM.
Regarding `O=C1CC2(C(=O)Nc3ccc(Cl)cc32)c2cnn(Cc3ccc(F)cc3)c2N1` (stereo not drawn), the EC50 in the series with dengue virus type 2 came out at 4200 nM.
